Laboratory results: ChEMBL document CHEMBL6134796, “Development and Evaluation of Indole-Based Phospholipase D Inhibitors for Lung Cancer Immunotherapy” (J Med Chem, 2025)
Activity calls are given as the source filed them.

Legend:
[1] = Metabolic stability in human liver microsomes assessed as parent compound remaining at 1 uM preincubated for 5 mins followed by NADPH regenerating system addition and measured after 30 mins by LC-MS/MS analysis; format: ADME, Microsome; settings: time 35 min, read-out: Stability
Method in brief: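 Human liver microsomes 0.5 mg/mL in 0.1 M phosphate buffer pH 7.4, compound 1 μM, preincubated 5 min at 37 °C; NADPH regenerating system added, 30 min at 37 °C; quenched with acetonitrile containing chlorpropamide internal standard, centrifuged; parent remaining by LC-MS/MS, MRM mode, C18 column with formic acid/acetonitrile gradient.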

[2] = system: A549; test: Inhibition of PLD1 F614A mutant (unknown origin) overexpressed in human A549 cells; format: cell-based
Method in brief: (§1)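 A549 cells transfected with wild-type PLD1, PLD1 mutants (L425A, F614A, F789A) or PLD2, then compound-treated. PLD activity measured as [3H]phosphatidylbutanol formed in the presence of 1-butanol after [3H]myristic acid labeling, expressed as % of total lipid cpm. At least three independent experiments.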

[3] = system: A549; test: Inhibition of cell migration in human A549 cells measured after 24 hrs by crystal violet staining based light microscopic analysis; format: functional
[4] = system: Lewis lung carcinoma cell line; test: Antitumor activity against mouse Lewis lung carcinoma cell line allografted in male C57BL/6 mouse model assessed as recovery of spleen size at 10 mg/kg, po measured every other day for 3 weeks; format: functional, organism-based
Method in brief: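 Syngeneic model: 6-week-old male C57BL/6 mice given 3 × 10^5 LLC cells in 50 μL PBS subcutaneously in the flank. At day 7, mice were randomized to vehicle PO daily or 10 mg/kg PO every other day for 3 weeks. Caliper volume was taken every 2 days as ([…])/2, with tumor weight at end. Spleen size and weight were recorded. Ki67 and cleaved caspase-3 were scored by IHC (DAB, hematoxylin).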

[5] = system: A549; test: Synergistic antiproliferative activity against human A549 cells assessed as reduction in cell proliferation measured up to 48 hrs in presence of gemcitabine by IncuCyte real-time imaging
[6] = system: A549; test: Inhibition of cell proliferation in human A549 cells assessed as reduction in Ki-67 expression; format: functional, cell-based
Method in brief: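 A549 cells immunostained for Ki67 with fluorescent secondary antibody; nuclei counterstained with 1 μM Hoechst 33342; confocal imaging; at least three independent experiments, mean ± SEM.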

[7] = system: A549; test: Inhibition of PLD1 F789A mutant (unknown origin) overexpressed in human A549 cells; format: cell-based; method in brief: as §1
[8] = system: Calu-6; test: Cytotoxicity against human Calu-6 cells assessed as inhibition of cell growth incubated for 48 hrs by WST-1 assay; format: functional, cell-based; settings: Calu-6, 48 h
[9] = target: T1, Phospholipase D1 (Mus musculus) (UniProt Q9Z280); test: In vivo inhibition of PLD1 in male C57BL/6 mouse allografted with mouse Lewis lung carcinoma cell line assessed as decrease in CD163+ anti-inflammatory M2 macrophage population at 10 mg/kg, po by immunofluorescence analysis; format: functional, organism-based
T1 sequence (whole entry): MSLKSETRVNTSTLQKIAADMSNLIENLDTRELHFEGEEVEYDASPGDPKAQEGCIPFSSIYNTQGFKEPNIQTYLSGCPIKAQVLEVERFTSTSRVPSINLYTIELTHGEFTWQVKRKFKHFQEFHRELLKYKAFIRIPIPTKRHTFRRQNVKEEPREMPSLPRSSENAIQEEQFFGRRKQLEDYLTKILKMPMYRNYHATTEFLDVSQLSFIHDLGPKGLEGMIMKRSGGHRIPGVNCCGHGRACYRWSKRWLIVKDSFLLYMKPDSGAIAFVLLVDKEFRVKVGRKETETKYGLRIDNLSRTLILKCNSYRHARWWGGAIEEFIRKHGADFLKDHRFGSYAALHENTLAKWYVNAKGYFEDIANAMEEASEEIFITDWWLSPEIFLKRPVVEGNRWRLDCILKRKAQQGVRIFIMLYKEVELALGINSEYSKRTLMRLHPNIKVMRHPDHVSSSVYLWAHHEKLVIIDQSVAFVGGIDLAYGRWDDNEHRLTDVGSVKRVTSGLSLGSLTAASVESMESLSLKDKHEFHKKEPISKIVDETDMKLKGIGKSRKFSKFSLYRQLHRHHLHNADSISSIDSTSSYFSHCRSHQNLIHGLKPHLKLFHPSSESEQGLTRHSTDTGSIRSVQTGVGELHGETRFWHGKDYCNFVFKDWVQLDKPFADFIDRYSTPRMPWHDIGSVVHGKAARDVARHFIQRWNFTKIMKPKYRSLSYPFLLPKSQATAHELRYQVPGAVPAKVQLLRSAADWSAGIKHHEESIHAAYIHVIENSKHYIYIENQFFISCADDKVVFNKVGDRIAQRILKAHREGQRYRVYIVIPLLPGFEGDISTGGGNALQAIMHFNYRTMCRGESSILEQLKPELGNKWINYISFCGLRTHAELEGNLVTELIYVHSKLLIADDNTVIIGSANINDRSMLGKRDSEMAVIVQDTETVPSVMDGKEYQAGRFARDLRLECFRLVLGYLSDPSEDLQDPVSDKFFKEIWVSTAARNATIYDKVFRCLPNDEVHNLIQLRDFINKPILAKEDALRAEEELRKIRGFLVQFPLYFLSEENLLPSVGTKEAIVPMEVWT
Method in brief: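 Same LLC syngeneic C57BL/6 model, 10 mg/kg PO every other day for 3 weeks. Tumor tissues were stained by immunofluorescence for CD80+ and CD163+ cells, CD8+ T cells, and CD4+/IL-17+ and Treg populations. Nuclei were counterstained with 1 μM Hoechst 33342 and imaged by confocal microscopy.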

[10] = system: A549; test: Induction of apoptosis in human A549 cells assessed as increase in cleaved PARP activity measured up to 48 hrs in presence of gemcitabine by flow cytometry analysis; format: functional, cell-based
Method in brief: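 A549 cells given compound, gemcitabine, or both. Apoptosis assessed by PI staining, annexin V flow cytometry, cleaved PARP immunoblot, and caspase-3 activity. For caspase-3: drugs at 10 μM for 48 h, then 1 μM NucView 488 substrate for 30 min, with 1 μM Hoechst 33342, read by plate fluorescence.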

[11] = target: T1, Phospholipase D1 (Mus musculus); test: In vivo inhibition of PLD1 in male C57BL/6 mouse allografted with mouse Lewis lung carcinoma cell line assessed as reduction in CD24 expression at 10 mg/kg, po by immunofluorescence analysis; format: functional, organism-based
[12] = target: Tubulin beta (Homo sapiens) (UniProt P68371+Q9H4B7+Q13509+P04350+Q3ZCM7+P07437+Q13885+Q9BVA1+Q9BUF5+A6NNZ2); test: Binding affinity to beta-tubulin in human A549 cells assessed as protection against pronase E-mediated proteolysis at 2 to 20 uM incubated for 1 hr by DARTS assay; format: cell-based; settings: dose 2-20 µM
Method in brief: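 A549 lysates made in buffer with protease and phosphatase inhibitors. Lysates were incubated with compound for 1 h at room temperature, then digested with Pronase for 10 min at RT. Digestion was quenched in SDS loading buffer by boiling 5 min. PLD1 and β-tubulin were detected by immunoblot.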

[13] = system: A549 (human); test: Cytotoxicity against human A549 cells assessed as decrease in cell growth by WST-1 assay; settings: time 2-48 hrs
[14] = system: Mus musculus; test: In vivo inhibition of KRAS activation in male C57BL/6 mouse allografted with mouse Lewis lung carcinoma cell line assessed as decrease in IKBalpha phosphorylation at 10 mg/kg, po; format: functional, organism-based

O=C(CCc1c[nH]c2ccccc12)Nc1cc(C(F)(F)F)cc(C(F)(F)F)c1
57.3%: remaining at 0.5 h, 1 µM [1]
19 µM: IC50 [8]
inactive: inhibition [2] | inhibition [7] | Activity [12]
active: inhibition [3] | Activity [4] | Activity [5] | inhibition [6] | inhibition [9] | Activity [10] | inhibition [11] | Activity [13] Time-dependent-effect | inhibition [14]
